The list is not random: actives were taken first. Their share in the collection is about 9.2%.
ERb SRC1 inh: ER-beta (human) coactivator binding inhibition; actives 1.3% (n = 86,000); Q92731; TR-FRET ER-beta LBD / SRC1-Cy5 peptide binding; receptor agonist-loaded with 1 µM estradiol; AID 633; inhibition, % at 25.6 µM;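 active means compounds whose percent inhibition of the receptor-coactivator binding signal exceeds about 50% in the single-dose screen, limit read from the data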
H69AR inhibit: growth inhibitors of human H69AR lung tumor cells | actives 6% (n = 85,000) | H69AR lung tumor viability, ATP luminescence, 72 h; active compounds read low | viability, % at 10 µM | AID 598;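 active means viability at or below 40%; inactive means viability above 40%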;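 further: multidrug resistant small cell line overexpressing MRP-1 efflux transporter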
ERa coact pot: ER-alpha (human) coactivator binding potentiation | P03372 | TR-FRET ERalpha-LBD/SRC-Cy5 coactivator binding, 2 h; 100 = basal binding, no effect | coactivator binding (% of control), % at 25.6 µM | actives 1.3% (n = 86,000) | AID 639; in the data active means activity above about 200%;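 further: binding measured in presence of low estradiol as agonist stimulus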
Target sequence (P03372 whole entry, looked up, the tested form may be a part): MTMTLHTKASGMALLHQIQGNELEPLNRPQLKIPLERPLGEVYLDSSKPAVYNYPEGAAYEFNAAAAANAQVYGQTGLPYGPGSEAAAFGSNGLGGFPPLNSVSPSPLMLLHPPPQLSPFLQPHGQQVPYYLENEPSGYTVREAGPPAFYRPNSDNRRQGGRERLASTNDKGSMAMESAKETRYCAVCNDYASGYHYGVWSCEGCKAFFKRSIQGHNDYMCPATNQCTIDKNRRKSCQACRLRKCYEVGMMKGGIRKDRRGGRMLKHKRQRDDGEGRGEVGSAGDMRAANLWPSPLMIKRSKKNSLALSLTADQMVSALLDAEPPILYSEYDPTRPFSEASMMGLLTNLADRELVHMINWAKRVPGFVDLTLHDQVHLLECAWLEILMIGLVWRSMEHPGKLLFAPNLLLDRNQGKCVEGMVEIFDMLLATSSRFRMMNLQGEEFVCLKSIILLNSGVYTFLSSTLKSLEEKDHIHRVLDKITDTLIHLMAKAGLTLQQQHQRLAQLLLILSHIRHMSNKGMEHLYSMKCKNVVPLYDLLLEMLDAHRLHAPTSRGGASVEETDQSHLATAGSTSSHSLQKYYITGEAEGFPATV
HUVEC inhibit: inhibitors of human endothelial cell proliferation | HUVEC proliferation, CellTiter-Glo luminescence, 72 h; active compounds read low | actives 1.1% (n = 86,000) | AID 648 | viability, % at 10 µM (by protocol);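 active means viability at or below 30%; inactive means viability above 30%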
ERa coact inh: ER-alpha (human) coactivator binding inhibition | inhibition, % at 25.6 µM | actives 1.7% (n = 86,000) | P03372 | TR-FRET ER-alpha LBD / SRC-1 peptide, estradiol-bound; in the data active means inhibition above about 50%
Fibroblast inh: blocks proliferation of human lung fibroblasts. LL 47 human lung fibroblast viability, ATP luminescence; active compounds read low. viability, % at 10 µM. actives 1.1% (n = 85,000). AID 719;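 active means viability at or below 50% in the single dose screen; inactive means viability above 50%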;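 further: compound exposure lasted 72 h before the ATP readout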
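Material: human LL 47 lung fibroblast cells; quantity: 1,150 cells/well; medium: IMEM plus 15% FBS; doses: 0.1% DMSO in all compound wells; timing: overnight attachment after seeding, then 72 h compound exposure at 37 °C; detection: CellTiter-Glo luminescence; measure: % viability of median cell-only signal; controls: cell-only wells, no compound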
Numbers stand for hits; - = inactive; . = no result given; [ ] = another dose, or the depositor's remark.

SMILES	ERb SRC1 inh	H69AR inhibit	ERa coact pot	HUVEC inhibit	ERa coact inh	Fibroblast inh
Cc1ccc(-n2c3c(c(=O)[nH]c2=O)C(C(F)(F)F)(C(F)(F)F)NC(=O)N3)cc1	-	-	-	-	-	-
Cc1cc(NC(=O)CN2CCc3ccccc3C2)nc2c1c(=O)oc1ccccc12	-	27.9	-	-	-	-
O=C(O)c1cc2sccc2s1	59.0	-	-	-	-	-
COc1ccc(C2C(C(C)=O)=C(C)N=c3s/c(=C\c4ccc5c(c4)OCO5)c(=O)n32)c(OC)c1 (configuration not stated)	-	-	-	-	-	-
CCOc1cc(N2CCOCC2)c(OCC)cc1NC(=O)COC(=O)c1cc(C)oc1C	-	38	-	-	-	-
O=C(NCCCN1CCOCC1)c1cc2c(=O)[nH]c3ccccc3c2s1	-	-	224	-	-	-
CCSC1(SCC)N=C(N)C2(C#N)C(c3ccc(F)cc3)C12C#N (configuration not stated)	-	0.8	-	9.6	-	3.8
COc1ccccc1OCc1nnc(SCC(=O)c2cc(Cl)ccc2OC)o1	-	-	322[fluorescence artefact?]	-	-	-
Cc1nc2sc(C(c3cccc(F)c3)N3CCCC(C)C3)c(O)n2n1 (configuration not stated)	-	-	-	-	-	-
C/C(=N\S(=O)(=O)c1ccc(C)cc1)N1CCN(S(=O)(=O)c2ccccc2)C1C(C)C (configuration not stated)	-	-	-	-	-	-
Cc1csc2ncc(C(=O)Nc3ccccc3Cl)c(=O)n12	65[fluorescence artefact?]	29	239[fluorescence artefact?]	-	58[fluorescence artefact?]	-
CCCCC(=O)NN(C)c1nc(-c2ccccc2)nnc1C(F)(F)F	-	-	-	-	-	-
O=C(CS(=O)(=O)Cc1ccccc1)Nc1ncccn1	-	-	-	-	-	-
CCn1c(SCC(=O)N2CCCC2)nc2c(c1=O)SC(C)C2 (configuration not stated)	-	-	-	-	-	-
COc1ccc(C)cc1NC(=O)c1ccoc1C	-	-	-	-	-	-
N#CCCSc1nc(N2CCOCC2)c2c(c1C#N)CCCC2	-	37.8	-	-	-	-
CC1=CC(C)C2C(=O)N(CCCN(C)C)C(=O)C2C1 (configuration not stated)	-	-	-	-	-	-
CCOC(=O)c1c(C)oc2c(F)c(F)c(F)c(F)c2c1=O	-	.	-	8.7	-	-
C=CCn1c(SCC(=O)NC(=O)NCc2ccco2)nc2sc(CC)cc2c1=O	65	28	-	-	74	48
O=[N+]([O-])c1cc(S(=O)(=O)C(F)(F)F)ccc1Sc1nc2ccccc2[nH]1	-	1.7	-	18.3	-	12.1
O=C(O)CCC(=O)Nc1ccc(OCC(=O)O)cc1	-	-	-	-	-	-
O=C(CSc1nnc(Nc2ccccc2F)s1)NCc1ccco1	69	-	-	-	81[fluorescence artefact?]	-
CCOC(=O)C1=C(C)N=c2s/c(=C3\C(=O)Nc4ccccc43)c(=O)n2C1c1ccc2c(c1)OCO2 (configuration not stated)	-	27	-	-	-	-
Cc1nc(N2CCN(S(=O)(=O)c3ccc(F)cc3)CC2)c2c(C)c(C)sc2n1	-	-	-	-	-	-
O=C(Nc1cccc2ccccc12)c1cn(-c2ccccc2)nc1-c1cccs1	-	-	203[fluorescence artefact?]	-	-	-
SMILES	ERb SRC1 inh	H69AR inhibit	ERa coact pot	HUVEC inhibit	ERa coact inh	Fibroblast inh
Cc1ccc(-c2cc(-c3ccc(F)cc3)nc(N)c2C#N)o1	-	13.6	-	-	-	-
C=C(C)COc1ccc(-c2[nH]ncc2-c2ccccc2)c(O)c1	-	39	-	-	-	-
CCOC(=O)c1[nH]c(C)c(C(=O)OCCN2C(=O)c3ccccc3C2=O)c1C	-	34	-	-	-	-
CCOc1ccccc1N(C(=O)CNC(=O)c1ccco1)C(C(=O)NC(C)(C)C)c1ccncc1 (configuration not stated)	-	-	-	-	-	-
COc1ccc(S(=O)(=O)O/N=C2\CCCc3ccccc32)cc1	-	-	-	-	-	-
Cc1c(C(=O)NCC(C)C)sc2nc(-c3ccc(F)cc3)cn12	-	-	-	-	-	-
Clc1ccc(Oc2nc(N3CCOCC3)nc(N3CCOCC3)n2)cc1	-	-	-	-	-	-
Cc1ccc2oc(-c3ccccc3)nc2c1	-	-	-	-	-	-
